Experimental data reported in ChEMBL document CHEMBL4665889, “Design, Synthesis, and Pharmacological Characterization of a Neutral, Non-Prodrug Thrombin Inhibitor with Good Oral Pharmacokinetics” (J Med Chem, 2020).

Experiments:
Plasma = test: Anticoagulation activity in human plasma assessed as drug level causing doubling of prothrombin time incubated for 3 mins; type: functional; details: 0.05 h
Procedure, shortened: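 Citrated human plasma (0.11 M citrate 1:9, spun ~4000g 15 min) incubated with compound at 37 °C for 3 min. Clotting started with thromboplastin and time to coagulation recorded. Value is the concentration doubling clotting time (PT or aPTT).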

[1] = AUC/dose in Wistar Hannover rat at 0.3 to 0.5 mg/kg, iv by LC-MS/MS analysis; type: ADME, organism-based; details: in vivo, dose 0.3-0.5 mg/kg, time <=24 hrs
Procedure, shortened: (§1)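 Male Wistar Hannover rats, catheterized under isoflurane; one day later iv injection into lateral tail vein at 0.3 to 0.5 mg/kg in plasma containing 2% DMSO. Blood sampled via catheter from 0.033 to 24 h. Plasma precipitated with acetonitrile, analysed by LC-MS/MS (10 mM ammonium acetate pH 3.0/acetonitrile gradient). PK parameters calculated from plasma concentrations.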

[2] = Volume of distribution at steady state in Wistar Hannover rat at 0.3 to 0.5 mg/kg, iv by LC-MS/MS analysis; type: ADME, organism-based; details: in vivo, dose 0.3-0.5 mg/kg, time <=24 hrs, read-out: Vdss; procedure, shortened: as §1
[3] = Half life in Wistar Hannover rat at 0.3 to 0.5 mg/kg, iv by LC-MS/MS analysis; type: ADME, organism-based; details: in vivo, dose 0.3-0.5 mg/kg, time <=24 hrs; procedure, shortened: as §1
[4] = target: T1, Nuclear receptor subfamily 1 group I member 2 (Homo sapiens, UniProt O75469); test: Activation of human PXR human hepatocytes assessed as induction of CYP3A4 mRNA expression incubated for 48 hrs by qPCR analysis; type: ADME, tissue-based, Hepatocyte
T1 sequence (O75469 whole entry): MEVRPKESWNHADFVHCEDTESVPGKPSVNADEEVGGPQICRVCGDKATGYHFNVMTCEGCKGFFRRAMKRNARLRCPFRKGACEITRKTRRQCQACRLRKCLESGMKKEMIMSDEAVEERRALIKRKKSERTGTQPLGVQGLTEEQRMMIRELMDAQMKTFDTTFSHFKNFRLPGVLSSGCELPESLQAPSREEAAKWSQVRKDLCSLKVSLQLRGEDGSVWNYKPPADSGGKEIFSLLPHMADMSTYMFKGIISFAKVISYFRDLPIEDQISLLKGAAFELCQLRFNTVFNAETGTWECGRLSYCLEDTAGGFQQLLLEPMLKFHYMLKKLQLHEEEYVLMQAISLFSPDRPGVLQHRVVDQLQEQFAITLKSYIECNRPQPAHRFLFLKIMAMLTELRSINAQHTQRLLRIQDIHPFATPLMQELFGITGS
Procedure, shortened: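 Human hepatocytes in collagen sandwich, cultured 1 d, then treated with eight 1:3 serial concentrations for 2 consecutive days with daily media change. mRNA isolated on magnetic beads, reverse transcribed, and quantified by TaqMan qRT-PCR against actin/tubulin. Fold induction over vehicle by ΔΔCt; NOEL reported.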

[5] = MRT in Wistar Hannover rat at 0.3 to 0.5 mg/kg, iv by LC-MS/MS analysis; type: ADME, organism-based; details: in vivo, dose 0.3-0.5 mg/kg, time <=24 hrs; procedure, shortened: as §1
Cytochrome P450 = test: Inhibition of CYP450 (unknown origin) at 20 uM; type: ADME, protein assay; details: human
[6] = Blood clearance in Wistar Hannover rat at 0.3 to 0.5 mg/kg, iv by LC-MS/MS analysis; type: ADME, organism-based; details: whole blood, dose 0.3-0.5 mg/kg, time <=24 hrs; procedure, shortened: as §1
[7] = Oral bioavailability in Wistar Hannover rat at 1 mg/kg by LC-MS/MS analysis; type: ADME, organism-based; details: in vivo, time <=24 hrs
Procedure, shortened: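 Catheterized male Wistar Hannover rats dosed by gavage at 1 mg/kg in 10% ethanol/40% PEG/50% water. Blood taken via catheter at 0.083 to 24 h. Plasma precipitated with acetonitrile and analysed by LC-MS/MS. Bioavailability derived against iv dosing at 0.3 to 0.5 mg/kg.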

[8] = target: T1, Nuclear receptor subfamily 1 group I member 2; test: Activation of human PXR expressed in human HepG2 cells; type: ADME, cell-based
Procedure, shortened: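 HepG2 cells transiently co-transfected with human PXR and a luciferase reporter under the human CYP3A4 promoter, 48 h before readout. 24 h after seeding, 1:3 serial dilutions (2 nM to 50 μM, 0.5% DMSO) added. Luminescence normalized to rifampicin (100%) and DMSO (0%). MEC is the lowest concentration raising signal above 4-fold SD of DMSO background.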

[9] = Permeability from apical to basolateral side in human Caco2 cells incubated for 2 hrs by LC-MS/MS analysis; type: ADME, cell-based; details: Caco-2
Procedure, shortened: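 Caco-2 cells grown 15 d on 0.4 μm inserts, TEER ≥600 Ω. Compound (DMSO stock diluted 100-fold) in HBSS pH 7.4 with 10 mM HEPES and 20 mM glucose, added apically or basolaterally. Incubated 2 h at 37 °C and analysed by LC-MS/MS. Papp = (Vr/P0)·(1/S)·(P2/t); mean and SD.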

[10] = Clearance in Wistar rat hepatocytes at 1 uM incubated up to 90 mins by LC-MS/MS analysis; type: ADME, cell-based, Hepatocyte; details: Wistar
Procedure, shortened: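 Fresh male Wistar rat hepatocytes, 1 × 10⁶ viable cells/mL, in Williams' medium E at 37 °C, pH 7.4, with 1 μM substrate and <1% acetonitrile. Samples at 2–90 min quenched in acetonitrile and analysed by LC-MS/MS.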

[11] = Ratio of drug level in blood to plasma in Wistar Hannover rat at 0.3 to 0.5 mg/kg, iv by LC-MS/MS analysis; type: ADME, organism-based; details: blood and plasma, dose 0.3-0.5 mg/kg, time <=24 hrs

COc1cc(C(=O)N2CC[C@@H](O)[C@H](C)C2)cc2nc(NCc3cccc(Cl)c3)oc12
2PT (Plasma): 6 µM | AUC/dose [1]: 0.48 kg·h/L | Vd [2]: 2.4 L/kg | half-life [3]: 78 min | NOAEL [4]: 370 ng/mL | MRT [5]: 1.1 h | inhibition (INH) (Cytochrome P450): Not Active | clearance [6]: 28.3 mL/min/kg | bioavailability [7]: 46% | MEC [8]: 0.69 µM | Papp A→B at 2 h [9]: 12.6 ×10⁻⁶ cm/s | CLhep predicted at 1 µM [10]: 38.3 mL/min/kg | blood plasma ratio [11]: 1.24
